Data from ChEMBL document CHEMBL1154480, “Synthesis and evaluation of 4-amino-3,4-dihydro-2H-naphthalen-1-one derivatives as mast cell stabilising and anti-inflammatory compounds” (Eur J Med Chem, 2008).
One block for each compound: values may come before it. Activity calls are given as the source filed them. The calls are words filed in the database; no cut-off is given here.

Tests used:
Mus musculus = assay: Antiinflammatory activity in Laca mouse assessed as inhibition of arachidonic acid-induced ear oedema at 300 ug/ear; type: functional
How it was run: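 Male Laca mice (25-30 g), groups of five, sedated with sodium pentobarbitone 60 mg kg-1 i.p. Compound or indomethacin at 300 µg ear-1 and arachidonic acid at 1 mg ear-1, all in acetone. 5 mm punch biopsies taken from both ears and weighed; left-ear weight subtracted from right. Inhibition calculated against the AA-only group. Student's t-test; at least 5 animals.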

Mast cell [1] = assay: Inhibition of compound-48/80 induced degranulation in Wistar rat peritoneal mast cells assessed as histamine release at 20 uM by spectrophotometry
Mast cell [2] = assay: Inhibition of compound-48/80 induced degranulation in Wistar rat peritoneal mast cells assessed as histamine release by spectrophotometry
Mast cell [3] = assay: Inhibition of concanavalin A-induced degranulation in Wistar rat peritoneal mast cells assessed as histamine release by spectrophotometry
Mast cell [4] = assay: Inhibition of A23187-induced degranulation in Wistar rat peritoneal mast cells assessed as histamine release by spectrophotometry
Mast cell [5] = assay: Inhibition of compound-48/80 induced degranulation in Wistar rat peritoneal mast cells assessed as histamine release at 20 uM by spectrophotometry; type: functional
How it was run: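 Peritoneal cells recovered by lavage with 15 ml HEPES buffer at 37 °C from a female Wistar rat (250-300 g). Cells washed by centrifugation, >90% viable, about 1.4% mast cells. Stopped with iced buffer; released histamine measured by o-phthalaldehyde spectrophotometry. Mean of at least five experiments, SE given.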

Mast cell [6] = assay: Inhibition of compound-48/80 induced degranulation in Wistar rat peritoneal mast cells assessed as histamine release by spectrophotometry; type: functional, cell-based
How it was run: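 Female Wistar rat (250-300 g) peritoneal lavage cells in HEPES buffer, unpurified, preincubated with compound across a dose range. Stopped with iced buffer; histamine release measured spectrophotometrically as o-phthalaldehyde complex. IC50 derived from dose-response curve fitting.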

SMILES: COc1ccc2c(c1)c(CC(=O)O)c(C)n2C(=O)c1ccc(Cl)cc1 [INDOMETHACIN]
inhibition (INH) (Mus musculus): 74%

SMILES: O=C(O)c1cc(=O)c2c(OCC(O)COc3cccc4oc(C(=O)O)cc(=O)c34)cccc2o1 [CROMOLYN SODIUM]
inhibition at 20 µM (Mast cell [1]): 10%

SMILES: CCC(=O)NC1CCC(=O)c2ccccc21 (centres undefined)
inhibition (INH) (Mus musculus): 11%

IC50 (Mast cell [2]): 2400 nM | IC50 (Mast cell [3]): 7200 nM | IC50 (Mast cell [4]): 280 nM
SMILES: O=C1CCC(N(Cc2ccccc2)C2CCCC2)c2ccccc21 (centres undefined)
inhibition at 20 µM (Mast cell [1]): 99%

SMILES: C=CCN(C1CCCC1)C1CCC(=O)c2ccccc21 (centres undefined)
Activity (Mast cell [5]): inactive

SMILES: O=C1CCC(N(Cc2ccc3ccccc3c2)C2CCCC2)c2ccccc21 (centres undefined)
inhibition at 20 µM (Mast cell [1]): 77%

SMILES: CC(=O)c1ccccc1CN(C)Cc1ccccc1
Activity (Mast cell [5]): inactive | Activity (Mast cell [6]): inactive

SMILES: COc1cc(CN(C2CCCC2)C2CCC(=O)c3ccccc32)cc(OC)c1OC (centres undefined)
Activity (Mast cell [5]): inactive

SMILES: CC(=O)N(C1CCCC1)C1CCC(=O)c2ccccc21 (centres undefined)
inhibition (INH) (Mus musculus): 2%

SMILES: O=C1CCC(N(C(=O)Cc2ccccc2)C2CCCC2)c2ccccc21 (centres undefined)
inhibition (INH) (Mus musculus): 53%

SMILES: O=C1CCC(N(Cc2ccc([N+](=O)[O-])cc2)C2CCCC2)c2ccccc21 (centres undefined)
inhibition at 20 µM (Mast cell [1]): 65%

SMILES: N#Cc1ccc(CN(C2CCCC2)C2CCC(=O)c3ccccc32)cc1 (centres undefined)
inhibition at 20 µM (Mast cell [1]): 67%

SMILES: CN(Cc1ccccc1)C1CCC(=O)c2ccccc21 (centres undefined)
Activity (Mast cell [5]): inactive | Activity (Mast cell [6]): inactive

SMILES: CN(C1CCCC1)C1CCC(=O)c2ccccc21 (centres undefined)
inhibition at 20 µM (Mast cell [1]): 43%
